Assay results as given in ChEMBL document CHEMBL3593243, “Discovery of novel, potent, selective and cellular active ADC type PTP1B inhibitors via fragment-docking-oriented de novel design” (Bioorg Med Chem, 2015).
Active and inactive are the calls of the source. The calls are words filed in the database; no cut-off is given here.

Columns and labels:
[1] = target: T1, Tyrosine-protein phosphatase non-receptor type 2 (Homo sapiens) (UniProt P17706); assay: Inhibition of TCPTP (unknown origin) assessed as pNPP hydrolysis at 25 uM after 30 mins relative to control
T1 sequence (whole entry): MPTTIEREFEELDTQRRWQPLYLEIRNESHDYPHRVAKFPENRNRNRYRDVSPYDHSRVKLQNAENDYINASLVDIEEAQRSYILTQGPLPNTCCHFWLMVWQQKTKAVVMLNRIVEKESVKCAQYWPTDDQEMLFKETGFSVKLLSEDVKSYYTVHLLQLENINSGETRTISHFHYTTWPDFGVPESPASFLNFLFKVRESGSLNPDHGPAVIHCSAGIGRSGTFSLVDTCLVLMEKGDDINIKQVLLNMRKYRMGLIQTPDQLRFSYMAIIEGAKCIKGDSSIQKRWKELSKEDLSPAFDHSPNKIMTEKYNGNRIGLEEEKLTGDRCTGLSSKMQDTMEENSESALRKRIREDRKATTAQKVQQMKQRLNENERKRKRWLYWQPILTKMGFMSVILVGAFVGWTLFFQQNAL

[2] = target: T2, Tyrosine-protein phosphatase non-receptor type 11 (Homo sapiens) (UniProt Q06124); assay: Inhibition of SHP2 (unknown origin) using pNPP as substrate at 25 uM relative to control
T2 sequence (whole entry): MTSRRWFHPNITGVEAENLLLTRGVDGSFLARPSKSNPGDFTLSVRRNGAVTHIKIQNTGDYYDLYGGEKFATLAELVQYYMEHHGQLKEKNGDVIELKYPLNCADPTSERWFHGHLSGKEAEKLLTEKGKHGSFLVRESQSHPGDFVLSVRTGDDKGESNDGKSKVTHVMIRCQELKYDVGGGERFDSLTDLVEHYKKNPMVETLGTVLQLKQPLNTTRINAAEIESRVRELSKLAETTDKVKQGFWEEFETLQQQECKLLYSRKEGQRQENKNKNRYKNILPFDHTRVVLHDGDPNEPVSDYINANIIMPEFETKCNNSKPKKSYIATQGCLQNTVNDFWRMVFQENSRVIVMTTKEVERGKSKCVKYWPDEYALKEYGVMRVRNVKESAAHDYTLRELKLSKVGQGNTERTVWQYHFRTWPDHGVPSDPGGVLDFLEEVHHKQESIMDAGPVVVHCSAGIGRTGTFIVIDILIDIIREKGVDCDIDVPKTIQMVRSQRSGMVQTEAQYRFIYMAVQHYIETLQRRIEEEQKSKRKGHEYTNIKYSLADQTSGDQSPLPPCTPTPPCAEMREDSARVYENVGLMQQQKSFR

[3] = target: Receptor-type tyrosine-protein phosphatase F (Homo sapiens) (UniProt P10586); assay: Inhibition of LAR (unknown origin) using pNPP as substrate at 25 uM relative to control
[4] = target: T3, Tyrosine-protein phosphatase non-receptor type 1 (Homo sapiens) (UniProt P18031); assay: Competitive inhibition of recombinant PTP1B (unknown origin) assessed as pNPP hydrolysis at 0.1 to 0.8 uM after 30 mins by Lineweaver-Burk plot analysis
T3 sequence (whole entry): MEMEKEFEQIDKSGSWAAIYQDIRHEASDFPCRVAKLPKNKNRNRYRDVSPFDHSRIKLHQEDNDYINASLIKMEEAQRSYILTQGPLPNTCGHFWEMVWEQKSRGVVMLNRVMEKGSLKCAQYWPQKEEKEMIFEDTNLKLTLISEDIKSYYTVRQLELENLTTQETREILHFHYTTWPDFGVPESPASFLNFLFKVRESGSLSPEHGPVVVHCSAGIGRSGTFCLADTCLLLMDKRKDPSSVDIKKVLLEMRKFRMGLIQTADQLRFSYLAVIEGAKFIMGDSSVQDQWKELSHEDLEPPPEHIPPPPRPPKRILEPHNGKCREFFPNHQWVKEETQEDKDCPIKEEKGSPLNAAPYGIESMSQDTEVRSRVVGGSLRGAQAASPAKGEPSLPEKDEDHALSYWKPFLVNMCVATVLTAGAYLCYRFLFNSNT
Summary of the method: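 Kinetics in 100 µL of 50 mM MOPS pH 6.5 with 30 nM recombinant PTP1B. pNPP in 2-fold dilutions from 64 mM, inhibitor at 0.1–0.8 µM (0 as reference). Km and Vmax from Michaelis–Menten fits; mechanism judged by Lineweaver–Burk double-reciprocal plots.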

CHO = assay: Inhibition of PTP1B in CHO cells transfected with human insulin receptor-beta assessed as increase in insulin-mediated tyrosine phosphorylation of insulin receptor-beta at 25 to 50 uM preincubated for 4 hrs followed by insulin stimulation measured after 10 mins by Western blot analysis; type: cell-based; settings: Cricetulus griseus
Summary of the method: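 CHO cells in F12/10% FBS transfected 8 h with 2 µg human IR plasmid, reseeded and grown 24 h at 37 °C, 5% CO2. Serum-starved 2 h, compound 4 h, then 10 nM insulin 10 min. Lysates (Triton/HEPES pH 7.4 buffer) run on SDS-PAGE, blotted with PY-20 and β-actin.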

Homo sapiens = species on record: Homo sapiens; assay: Selectivity ratio of IC50 for TCPTP (unknown origin) to IC50 for recombinant PTP1B (unknown origin)
Summary of the method: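 Ratio of TCPTP to PTP1B IC50. Both enzymes (PTP1B at 30 nM recombinant) assayed with 2 mM pNPP, 1 mM DTT, 1 mM EDTA, pH 6.5, 30 min at 37 °C, NaOH stop, A405; IC50 by logit method, triplicate for PTP1B.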

[5] = target: Tyrosine-protein phosphatase non-receptor type 6 (Homo sapiens) (UniProt P29350); assay: Inhibition of SHP1 (unknown origin) using pNPP as substrate at 25 uM relative to control
Sequence of Tyrosine-protein phosphatase non-receptor type 6 (Homo sapiens) (P29350 whole entry): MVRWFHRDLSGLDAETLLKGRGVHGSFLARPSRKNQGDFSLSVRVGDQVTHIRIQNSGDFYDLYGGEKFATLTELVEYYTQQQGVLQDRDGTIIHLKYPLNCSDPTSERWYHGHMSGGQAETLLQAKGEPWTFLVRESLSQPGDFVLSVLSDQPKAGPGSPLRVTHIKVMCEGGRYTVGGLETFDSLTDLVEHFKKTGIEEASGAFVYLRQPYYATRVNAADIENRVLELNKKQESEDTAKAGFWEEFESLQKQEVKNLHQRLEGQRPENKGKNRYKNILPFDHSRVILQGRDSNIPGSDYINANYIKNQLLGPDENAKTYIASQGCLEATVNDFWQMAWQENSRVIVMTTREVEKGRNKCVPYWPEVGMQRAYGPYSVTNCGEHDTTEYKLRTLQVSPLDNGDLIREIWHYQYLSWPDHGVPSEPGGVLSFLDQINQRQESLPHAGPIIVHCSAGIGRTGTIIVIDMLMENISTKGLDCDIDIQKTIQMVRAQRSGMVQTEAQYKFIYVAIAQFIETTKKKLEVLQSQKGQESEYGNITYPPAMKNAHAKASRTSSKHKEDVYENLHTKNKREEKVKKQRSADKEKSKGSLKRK

Sequence of Receptor-type tyrosine-protein phosphatase F (Homo sapiens) (P10586 whole entry): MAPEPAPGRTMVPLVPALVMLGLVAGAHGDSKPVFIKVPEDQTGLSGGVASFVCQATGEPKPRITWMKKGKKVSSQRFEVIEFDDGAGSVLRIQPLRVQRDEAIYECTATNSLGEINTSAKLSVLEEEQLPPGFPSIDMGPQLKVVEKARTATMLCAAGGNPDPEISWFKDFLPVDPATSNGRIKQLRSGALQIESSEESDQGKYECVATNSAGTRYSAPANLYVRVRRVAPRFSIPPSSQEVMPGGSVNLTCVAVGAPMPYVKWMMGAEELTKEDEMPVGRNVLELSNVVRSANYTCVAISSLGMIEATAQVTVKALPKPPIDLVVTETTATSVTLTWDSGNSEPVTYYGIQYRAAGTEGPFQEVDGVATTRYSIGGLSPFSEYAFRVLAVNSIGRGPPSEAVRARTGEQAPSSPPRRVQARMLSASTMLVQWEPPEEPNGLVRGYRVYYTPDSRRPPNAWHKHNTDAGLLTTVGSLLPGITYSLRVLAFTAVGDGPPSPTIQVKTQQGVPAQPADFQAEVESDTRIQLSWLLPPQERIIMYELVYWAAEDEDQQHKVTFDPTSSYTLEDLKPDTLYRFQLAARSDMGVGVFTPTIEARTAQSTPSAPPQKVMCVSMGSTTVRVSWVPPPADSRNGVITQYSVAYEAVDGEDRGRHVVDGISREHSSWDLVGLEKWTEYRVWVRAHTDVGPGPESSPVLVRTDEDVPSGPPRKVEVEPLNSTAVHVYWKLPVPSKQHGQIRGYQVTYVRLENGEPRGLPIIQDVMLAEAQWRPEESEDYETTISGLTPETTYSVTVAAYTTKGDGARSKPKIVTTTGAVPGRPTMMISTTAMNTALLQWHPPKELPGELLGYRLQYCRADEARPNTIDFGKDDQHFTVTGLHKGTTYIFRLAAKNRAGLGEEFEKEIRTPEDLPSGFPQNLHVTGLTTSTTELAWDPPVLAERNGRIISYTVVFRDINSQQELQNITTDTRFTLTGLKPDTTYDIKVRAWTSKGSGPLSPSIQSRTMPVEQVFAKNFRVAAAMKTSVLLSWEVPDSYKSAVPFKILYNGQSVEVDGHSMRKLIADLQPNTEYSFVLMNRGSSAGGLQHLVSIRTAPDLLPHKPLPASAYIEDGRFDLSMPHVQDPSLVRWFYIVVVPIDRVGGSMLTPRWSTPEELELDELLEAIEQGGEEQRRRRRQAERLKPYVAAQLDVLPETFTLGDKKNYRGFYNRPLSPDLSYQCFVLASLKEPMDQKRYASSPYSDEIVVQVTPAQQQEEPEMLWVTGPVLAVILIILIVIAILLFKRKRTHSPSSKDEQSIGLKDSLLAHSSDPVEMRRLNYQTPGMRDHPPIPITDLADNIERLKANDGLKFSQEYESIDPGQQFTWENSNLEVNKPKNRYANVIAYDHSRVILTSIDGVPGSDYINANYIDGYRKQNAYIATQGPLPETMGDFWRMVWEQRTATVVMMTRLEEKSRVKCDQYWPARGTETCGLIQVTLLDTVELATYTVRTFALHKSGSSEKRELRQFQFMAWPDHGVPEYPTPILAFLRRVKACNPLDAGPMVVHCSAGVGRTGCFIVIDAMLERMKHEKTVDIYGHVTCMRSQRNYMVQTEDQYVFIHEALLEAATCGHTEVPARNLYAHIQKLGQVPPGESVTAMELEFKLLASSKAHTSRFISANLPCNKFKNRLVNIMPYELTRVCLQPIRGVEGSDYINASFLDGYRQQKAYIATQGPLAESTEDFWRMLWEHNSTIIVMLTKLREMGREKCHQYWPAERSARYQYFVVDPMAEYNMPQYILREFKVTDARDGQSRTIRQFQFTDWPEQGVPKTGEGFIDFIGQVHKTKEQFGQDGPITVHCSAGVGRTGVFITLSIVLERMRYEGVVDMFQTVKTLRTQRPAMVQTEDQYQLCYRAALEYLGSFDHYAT

Row | Compound | inhibition [1] [%] | inhibition [2] [%] | inhibition [3] [%] | inhibition [4] | inhibition (CHO) | Ratio IC50 (Homo sapiens) | inhibition [5] [%]
1 | CCOc1cc(NS(C)(=O)=O)c(OCC)cc1CNC(=O)Nc1ccc(OC)cc1 | < 50 | < 50 | < 50 | Active | Active | > 120 | –
2 | CCOc1cc(NS(C)(=O)=O)c(OCC)cc1CNC(=O)Nc1ccc(C)cc1 | – | < 50 | < 50 | – | – | 16 | < 50
3 | CCOc1cc(NS(C)(=O)=O)c(OCC)cc1CNC(=O)Nc1ccc(Br)cc1 | – | < 50 | < 50 | – | – | 6 | –
